Here are results for five compounds from ChEMBL document CHEMBL1155615, “Bioactive saponins from Swartzia schomburgkii from the suriname rainforest” (J Nat Prod, 2000).

The test system of experiment [1] is Saccharomyces cerevisiae. Briefly: Antimicrobial activity against Saccharomyces cerevisiae I353. It counts as functional.
Experiment [2] deals with Saccharomyces cerevisiae. Briefly: Antimicrobial activity against Saccharomyces cerevisiae J140. The class given is functional.
The next experiment concerns M109. Briefly: Cytotoxicity against mouse M109 cells. It counts as functional, cell-based. The essentials: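 In vitro antitumor cytotoxicity assay using the murine Madison lung carcinoma line M-109.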
Experiment [3] deals with Saccharomyces cerevisiae. Briefly: Antimicrobial activity against Saccharomyces cerevisiae I138. It counts as functional.

In brackets after ≈: the same amount, converted by molar mass.

Consider `CC1(C)CC[C@]2(C(=O)O)CC[C@]3(C)C(=CC[C@@H]4[C@@]5(C)CC[C@H](O[C@@H]6O[C@H](CO)[C@@H](O)[C@H](O[C@@H]7O[C@H](CO)[C@@H](O)[C@H](O)[C@H]7O)[C@H]6O[C@@H]6OC[C@@H](O)[C@H](O)[C@H]6O)C(C)(C)[C@@H]5CC[C@]43C)[C@@H]2C1` [SWARTZIATRIOSIDE], for which the IC12 was found to be 430 µg/mL in the experiment on Saccharomyces cerevisiae [1], 260 µg/mL in the experiment on Saccharomyces cerevisiae [2] and 120 µg/mL with Saccharomyces cerevisiae [3]. Besides, the IC50 in the experiment with M109 stood at 24.3 µg/mL (≈ 26.6 µM).

Regarding `CC1(C)CC[C@]2(C(=O)O)CC[C@]3(C)C(=CC[C@@H]4[C@@]5(C)CC[C@H](O[C@@H]6O[C@H](CO)[C@@H](O)[C@H](O[C@@H]7O[C@H](CO)[C@@H](O)[C@H](O)[C@H]7O)[C@H]6O[C@@H]6O[C@H](CO)[C@@H](O)[C@H](O)[C@H]6O)C(C)(C)[C@@H]5CC[C@]43C)[C@@H]2C1` [ANCHUSOSID 2], the results for the IC12 with Saccharomyces cerevisiae [1], in the experiment with Saccharomyces cerevisiae [2] and with Saccharomyces cerevisiae [3] were 270 µg/mL, 200 µg/mL and 120 µg/mL, respectively.

Take `CC1(C)CC[C@]2(C(=O)O)CC[C@]3(C)C(=CC[C@@H]4[C@@]5(C)CC[C@H](O[C@@H]6O[C@H](CO)[C@@H](O)[C@H](O[C@@H]7O[C@H](CO)[C@@H](O)[C@H](O)[C@H]7O)[C@H]6O)[C@@](C)(CO)[C@@H]5CC[C@]43C)[C@@H]2C1`: the figures for the IC12 in the experiment on Saccharomyces cerevisiae [1], in the experiment on Saccharomyces cerevisiae [2] and in the experiment on Saccharomyces cerevisiae [3] were 1000 µg/mL, 600 µg/mL and 400 µg/mL, respectively. In the experiment with M109, this compound registered an IC50 of 15.5 µg/mL (≈ 19.4 µM).

With `CC1(C)CC[C@]2(C(=O)O)CC[C@]3(C)C(=CC[C@@H]4[C@@]5(C)CC[C@H](O[C@@H]6O[C@H](CO)[C@@H](O)[C@H](O)[C@H]6O)[C@@](C)(CO)[C@@H]5CC[C@]43C)[C@@H]2C1` [Hederagenin-3-O-beta-D-glucopyranoside], the IC12 in the experiment on Saccharomyces cerevisiae [1] was 280 µg/mL; in the experiment on Saccharomyces cerevisiae [2], 200 µg/mL; with Saccharomyces cerevisiae [3], 125 µg/mL.

Regarding `CC1(C)CC[C@]2(C(=O)O)CC[C@]3(C)C(=CC[C@@H]4[C@@]5(C)CC[C@H](O[C@@H]6O[C@H](CO)[C@@H](O)[C@H](O)[C@H]6O[C@@H]6O[C@H](CO)[C@@H](O)[C@H](O)[C@H]6O)C(C)(C)[C@@H]5CC[C@]43C)[C@@H]2C1` [ACUTOSIDE A], the IC12 came out at 110 µg/mL with Saccharomyces cerevisiae [1], 130 µg/mL in the experiment on Saccharomyces cerevisiae [2] and 75 µg/mL in the experiment with Saccharomyces cerevisiae [3]. In the experiment on M109, this compound displayed an IC50 of 28.7 µg/mL (≈ 36.7 µM).

What is called IC50 is the point on the concentration scale where inhibition reaches its midpoint.
